Columns and labels:
[1] = system: SK-VLB; test: Cytotoxicity was determined in vitro in SKVLB cells(ovarian with upregulated MDRp-glycoprotein) of human tumor cell lines by using MTT assay; assay type: functional, cell-based
Procedure, shortened: (§1)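 MTT microculture tetrazolium assay. Cells grown in α-MEM with 15% heat-inactivated FBS, glutamine, pyruvate, insulin and nonessential amino acids at 37 °C, 5% CO2. Seeded at 1500–4000 cells/well and allowed to adhere overnight. Exposed to compound for 48 h, then fresh medium for 48 h, quadruplicate per concentration. MTT 4 h, dye extracted in DMSO, A570 read. IC50 (50% cell kill) from four-parameter logistic fit.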

[2] = system: LOX IMVI; test: Cytotoxicity was determined in vitro in LOX cells (melanoma) of human tumor cell lines by using MTT assay; assay type: functional, cell-based
Procedure, shortened: (§2)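 Cells grown in α-MEM with 15% heat-inactivated FBS, 2 mM L-glutamine, 1 mM pyruvate, insulin and nonessential amino acids at 37 °C, 5% CO2. Seeded at 1500–4000 cells/well and allowed to adhere overnight. Exposed to compound for 48 h, then to fresh medium for 48 h, in quadruplicate per concentration. MTT for 4 h, dye extracted in DMSO, A570 read. IC50 (50% cell kill) from four-parameter logistic fit.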

[3] = system: T47D; test: Cytotoxicity was determined in vitro in T47D cells(breast) of human tumor cell lines by using MTT assay; assay type: functional, cell-based; procedure, shortened: as §2
[4] = system: SK-OV-3; test: Cytotoxicity was determined in vitro in SK-OV-3 cells (ovarian) of human tumor cell lines by using MTT assay; assay type: functional, cell-based; procedure, shortened: as §1
[5] = system: HT-29; test: Cytotoxicity was determined in vitro in HT-29 cells(colon) of human tumor cell lines by using MTT assay; assay type: functional, cell-based; procedure, shortened: as §1
[6] = MDR ratio as the ratio of IC50 value against SKVLB to that of SKOV3,; assay type: functional
[7] = system: Mus musculus; test: The no. of deaths of mice(infected with HT-29 cells) was reported at a dose of 12 mg/kg; assay type: ADME, organism-based; design: dose 12 mg/kg; conditions: in vivo
Procedure, shortened: (§3)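 HT29 s.c. xenografts in female nu/nu mice, 6 per group. Compound given s.c. in 0.1 M sodium acetate pH 5, twice weekly for 5 weeks. Body weights monitored; mean body weight loss and deaths recorded per dose group. Dose range included the highest dose from a dose-ranging study in naive mice, in which ≥30% weight loss was considered lethal.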

[8] = system: Mus musculus; test: The body weight loss was measured in mice in vivo by using the HT-29 Human colon Xenograft model at a dose of 3 mg/kg; assay type: functional; procedure, shortened: as §3
[9] = system: Mus musculus; test: In vivo efficacy of tumor growth ratio(T/B) of compound was calculated by using the HT-29 Human colon Xenograft model in mice at a dose of 12 mg/kg; assay type: functional
Procedure, shortened: (§4)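 Female nu/nu mice (18–24 g) given 10^6 HT29 cells subcutaneously in the left axillary flank. Grouped at 6 per dose with matched body weight and palpable tumor of about 150 mm². Compound in 0.1 M sodium acetate pH 5, 0.2 mL s.c., twice weekly for 5 weeks. Volume = length × width²/2 by calipers. T/B = end-of-treatment mean volume divided by initial mean volume.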

[10] = system: Mus musculus; test: The no. of deaths of mice(infected with HT-29 cells) was reported at a dose of 3 mg/kg; assay type: functional; procedure, shortened: as §3
[11] = system: Mus musculus; test: In vivo efficacy of tumor growth ratio(T/B) of compound was calculated by using the HT-29 Human colon Xenograft model in mice at a dose of 9 mg/kg; assay type: functional; procedure, shortened: as §4
[12] = system: Mus musculus; test: The body weight loss was measured in mice in vivo by using the HT-29 Human colon Xenograft model at a dose of 6 mg/kg; assay type: functional
Procedure, shortened: (§5)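 HT29 subcutaneous flank xenografts in female nu/nu mice, 6 per group. Compound in 0.1 M acetate buffer pH 5, 0.2 mL s.c., twice weekly for 5 weeks. Body weight monitored twice weekly. Value is group mean body weight loss, with ≥30% loss considered lethal. Dose ceiling set beforehand by dose-ranging in naive mice on the same schedule.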

[13] = system: Mus musculus; test: The body weight loss was measured in mice in vivo by using the HT-29 Human colon Xenograft model at a dose of 12 mg/kg; assay type: functional; procedure, shortened: as §5
[14] = system: Mus musculus; test: In vivo efficacy of tumor growth ratio(T/B) of compound was calculated by using the HT-29 Human colon Xenograft model in mice at a dose of 3 mg/kg; assay type: functional
Procedure, shortened: (§6)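 Female nu/nu mice, 10⁶ HT29 cells implanted subcutaneously in the flank. Groups of 6 started at about 150 mm2 palpable tumor. Compound in 0.1 M sodium acetate pH 5 given s.c. twice weekly for 5 weeks. Tumor volume from calipers as length × width²/2. T/B is mean volume at end of treatment divided by mean initial volume.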

[15] = system: Mus musculus; test: In vivo efficacy of tumor growth ratio(T/B) of compound was calculated by using the HT-29 Human colon Xenograft model in mice at a dose of 6 mg/kg; assay type: functional; procedure, shortened: as §4
[16] = system: Mus musculus; test: The no. of deaths of mice(infected with HT-29 cells) was reported at a dose of 6 mg/kg; assay type: functional; procedure, shortened: as §3
[17] = system: Mus musculus; test: The body weight loss was measured in mice in vivo by using the HT-29 Human colon Xenograft model at a dose of 9 mg/kg; assay type: functional; procedure, shortened: as §5
[18] = system: Mus musculus; test: (§7) The no. of deaths of mice(infected with HT-29 cells) was reported at a dose of 9 mg/kg; assay type: functional; procedure, shortened: as §3
[19] = system: Mus musculus; test: The no. of deaths of mice(infected with HT-29 cells) was reported at a dose of 2 mg/kg; assay type: functional; procedure, shortened: as §3
[20] = system: Mus musculus; test: The no. of deaths of mice(infected with HT-29 cells) was reported at a dose of 4 mg/kg; assay type: functional; procedure, shortened: as §3
[21] = system: Mus musculus; test: The no. of deaths of mice(infected with HT-29 cells) was reported at a dose of 1 mg/kg; assay type: functional; procedure, shortened: as §3
[22] = system: Mus musculus; test: In vivo efficacy of tumor growth ratio(T/B) of compound was calculated by using the HT-29 Human colon Xenograft model in mice at a dose of 2 mg/kg; assay type: functional; procedure, shortened: as §6
[23] = system: Mus musculus; test: The body weight loss was measured in mice in vivo by using the HT-29 Human colon Xenograft model at a dose of 2 mg/kg; assay type: functional; procedure, shortened: as §3
[24] = system: Mus musculus; test: The body weight loss was measured in mice in vivo by using the HT-29 Human colon Xenograft model at a dose of 4 mg/kg; assay type: functional; procedure, shortened: as §3
[25] = system: Mus musculus; test: In vivo efficacy of tumor growth ratio(T/B) of compound was calculated by using the HT-29 Human colon Xenograft model in mice at a dose of 1 mg/kg; assay type: functional; procedure, shortened: as §6
[26] = system: Mus musculus; test: The body weight loss was measured in mice in vivo by using the HT-29 Human colon Xenograft model at a dose of 1 mg/kg; assay type: functional; procedure, shortened: as §3
[27] = system: Mus musculus; test: In vivo efficacy of tumor growth ratio(T/B) of compound was calculated by using the HT-29 Human colon Xenograft model in mice at a dose of 4 mg/kg; assay type: functional; procedure, shortened: as §6
[28] = system: HT-29; test: In vivo efficacy of tumor growth ratio(T/B) of compound was calculated by using the HT-29 Human colon Xenograft model in mice at a dose of 7 mg/kg; assay type: functional; procedure, shortened: as §4
[29] = system: Mus musculus; test: In vivo efficacy of tumor growth ratio(T/B) of compound was calculated by using the HT-29 Human colon Xenograft model in mice at a dose of 5 mg/kg; assay type: functional; procedure, shortened: as §4
[30] = system: Mus musculus; test: The body weight loss was measured in mice in vivo by using the HT-29 Human colon Xenograft model at a dose of 11 mg/kg; assay type: functional; procedure, shortened: as §5
[31] = system: Mus musculus; test: In vivo efficacy of tumor growth ratio(T/B) of compound was calculated by using the HT-29 Human colon Xenograft model in mice at a dose of 11 mg/kg; assay type: functional; procedure, shortened: as §4
[32] = system: Mus musculus; test: The body weight loss was measured in mice in vivo by using the HT-29 Human colon Xenograft model at a dose of 5 mg/kg; assay type: functional; procedure, shortened: as §5
[33] = system: Mus musculus; test: The no. of deaths of mice(infected with HT-29 cells) was reported at a dose of 5 mg/kg; assay type: functional; procedure, shortened: as §3
[34] = system: Mus musculus; test: The no. of deaths of mice(infected with HT-29 cells) was reported at a dose of 11 mg/kg; assay type: functional; procedure, shortened: as §3
[35] = system: Mus musculus; test: as §7; assay type: ADME, organism-based; design: dose 9 mg/kg; conditions: in vivo; procedure, shortened: as §3
[36] = system: Mus musculus; test: The no. of deaths of mice(infected with HT-29 cells) was reported at a dose of 7 mg/kg; assay type: functional; procedure, shortened: as §3
[37] = system: Mus musculus; test: The body weight loss was measured in mice in vivo by using the HT-29 Human colon Xenograft model at a dose of 7 mg/kg; assay type: functional; procedure, shortened: as §5

## CC[C@@]1(O)C(=O)OCc2c1cc1n(c2=O)Cc2cc3ccccc3nc2-1 [CAMPTOTHECIN]
[1]
  IC50: 41 nM
[2]
  IC50: 48 nM
[3]
  IC50: 207 nM
[4]
  IC50: 37 nM
[5]
  IC50: 46 nM

## CC[C@@]1(O)C(=O)OCc2c1cc1n(c2=O)Cc2c-1nc1cc3c(cc1c2CCl)OCCO3
[1]
  IC50: 8 nM
[4]
  IC50: 4 nM
[5]
  IC50: 13 nM
[6]
  MDR ratio: 2

## CC[C@@]1(O)C(=O)OCc2c1cc1n(c2=O)Cc2c-1nc1cc3c(cc1c2CN1CCN(C)CC1)OCCO3.O=C(O)C(F)(F)F
[7]
  Deaths: 2
[8]
  BW loss: 8%
[9]
  Efficacy: 0.4
[1]
  IC50: 102 nM
[10]
  Deaths: 0
[11]
  Efficacy: 0.8
[2]
  IC50: 1 nM
[12]
  BW loss: 5%
[13]
  BW loss: 22%
[14]
  Efficacy: 5.5
[3]
  IC50: 38 nM
[15]
  Efficacy: 1.6
[16]
  Deaths: 0
[4]
  IC50: 16 nM
[17]
  BW loss: 7%
[5]
  IC50: 6 nM
[18]
  Deaths: 0
[6]
  MDR ratio: 6

## COc1cccc2c1C(=O)c1c(O)c3c(c(O)c1C2=O)C[C@@](O)(C(=O)CO)C[C@@H]3O[C@H]1C[C@H](N)[C@H](O)[C@H](C)O1 [DOXORUBICIN]
[1]
  IC50: 5650 nM
[2]
  IC50: 42 nM
[3]
  IC50: 72 nM
[4]
  IC50: 36 nM
[5]
  IC50: 331 nM
[6]
  MDR ratio: 160

## CC[C@@]1(O)C(=O)OCc2c1cc1n(c2=O)Cc2c-1nc1cc3c(cc1c2CN1CCN(C)CC1)OCO3.O=C(O)C(F)(F)F
[19]
  Deaths: 0
[20]
  Deaths: 0
[21]
  Deaths: 0
[22]
  Efficacy: 1.7
[8]
  BW loss: 12%
[1]
  IC50: 17 nM
[10]
  Deaths: 0
[23]
  BW loss: 8%
[24]
  BW loss: 20%
[25]
  Efficacy: 6.4
[2]
  IC50: 0.5 nM
[26]
  BW loss: 11%
[27]
  Efficacy: 0.6
[14]
  Efficacy: 0.9
[3]
  IC50: 30 nM
[4]
  IC50: 4 nM
[5]
  IC50: 2 nM

## CC[C@@]1(O)C(=O)OCc2c1cc1n(c2=O)Cc2cc3c(CN(C)C)c(O)ccc3nc2-1 [TOPOTECAN]
[28]
  Efficacy: 7
[29]
  Efficacy: 8.6
[30]
  BW loss: 23%
[31]
  Efficacy: 2.9
[1]
  IC50: 149 nM
[32]
  BW loss: 15%
[33]
  Deaths: 0
[11]
  Efficacy: 4.3
[2]
  IC50: 5 nM
[34]
  Deaths: 0
[35]
  Deaths: 2
[3]
  IC50: 104 nM
[36]
  Deaths: 0
[37]
  BW loss: 11%
[4]
  IC50: 44 nM
[17]
  BW loss: 17%
[5]
  IC50: 25 nM
